Consider seven compounds from ChEMBL document CHEMBL1154598, “7-Hydroxy-benzopyran-4-one derivatives: a novel pharmacophore of peroxisome proliferator-activated receptor alpha and -gamma (PPARalpha and gamma) dual agonists” (J Med Chem, 2009).

Series [1] is described as follows: Cytotoxicity against HEK293 cells assessed as viable cells at 50 uM after 48 hrs by aqueous one solution cell proliferation assay relative to control. Type of series: cell-based. The note with it: human, read-out: Activity. In short, it runs like this:
(§1)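 HEK293 cells were seeded overnight, then exposed to 0–100 μM compound for 48 h at 37 °C in 5% CO₂. MTS reagent was added for a further 2 h and absorbance read at 490 nm. Viability is given as % relative to DMSO vehicle control. Two experiments, each in quadruplicate.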

In series [2] the target is T1, Peroxisome proliferator-activated receptor gamma (Homo sapiens, UniProt P37231).
T1 sequence (P37231 whole entry): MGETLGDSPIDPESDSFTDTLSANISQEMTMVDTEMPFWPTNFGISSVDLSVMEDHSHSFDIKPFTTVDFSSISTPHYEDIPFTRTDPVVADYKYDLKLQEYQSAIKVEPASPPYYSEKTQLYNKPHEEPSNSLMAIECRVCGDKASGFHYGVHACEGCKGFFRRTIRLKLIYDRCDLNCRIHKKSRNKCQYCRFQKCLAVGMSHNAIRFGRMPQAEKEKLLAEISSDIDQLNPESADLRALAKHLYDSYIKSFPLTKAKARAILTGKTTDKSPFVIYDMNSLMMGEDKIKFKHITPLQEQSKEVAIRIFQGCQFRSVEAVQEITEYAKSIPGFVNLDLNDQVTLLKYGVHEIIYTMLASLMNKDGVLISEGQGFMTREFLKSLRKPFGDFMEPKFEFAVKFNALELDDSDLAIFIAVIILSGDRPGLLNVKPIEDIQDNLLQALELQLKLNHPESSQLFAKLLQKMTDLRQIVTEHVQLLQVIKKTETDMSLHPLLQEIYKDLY
The series is described as follows: Agonist activity at human PPARgamma assessed as luciferase activity by transactivation assay. Type of series: functional. In short, it runs like this: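 Transiently transfected HEK293 (PPRE-luciferase reporter plus pSG5-hPPARγ1 and β-gal control), compound exposure 48 h. EC50 is the ligand concentration giving half-maximal fold induction of β-gal-normalized luciferase, fitted by nonlinear regression. Means of three experiments.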

Series [3] has as its target T2, Peroxisome proliferator-activated receptor alpha (Homo sapiens) (UniProt Q07869).
T2 sequence (whole entry): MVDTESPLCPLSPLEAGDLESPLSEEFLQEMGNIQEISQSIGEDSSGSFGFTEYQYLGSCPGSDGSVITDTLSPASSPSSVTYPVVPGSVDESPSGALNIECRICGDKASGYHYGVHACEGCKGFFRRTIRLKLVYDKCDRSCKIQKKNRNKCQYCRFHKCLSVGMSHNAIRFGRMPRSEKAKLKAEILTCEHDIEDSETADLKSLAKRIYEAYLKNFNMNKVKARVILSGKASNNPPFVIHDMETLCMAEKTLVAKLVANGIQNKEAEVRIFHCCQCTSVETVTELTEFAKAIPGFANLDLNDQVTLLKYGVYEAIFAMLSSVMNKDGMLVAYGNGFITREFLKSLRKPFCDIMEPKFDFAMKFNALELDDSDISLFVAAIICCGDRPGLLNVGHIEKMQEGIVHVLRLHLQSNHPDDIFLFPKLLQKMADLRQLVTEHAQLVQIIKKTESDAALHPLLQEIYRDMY
Kind of series: Agonist activity at human PPARalpha expressed in HEK293 cells co-transfected with PPRE assessed as beta-galactosidase signal at 40 uM after 48 hrs by reporter gene assay relative to control. The format is functional, cell-based. Put shortly: (§2)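 Human PPARα transactivation in HEK293 cells grown in DMEM/F-12 with 10% heat-inactivated FBS. Cells were transfected with FuGENE 6 using a PPRE-luciferase reporter, pBI-G-hPPARα and a β-galactosidase control plasmid. After 24 h they were replated at 5 × 10⁴ cells/well, attached overnight, then dosed for 48 h with 0.1% DMSO as vehicle. Luciferase was normalized to β-gal and expressed as fold over vehicle. Two experiments, each in triplicate.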

For series [4], the target named is T2, Peroxisome proliferator-activated receptor alpha (Homo sapiens). The series is described as follows: Agonist activity at human PPARalpha expressed in HEK293 cells co-transfected with PPRE assessed as beta-galactosidase signal at 25 uM after 48 hrs by reporter gene assay relative to control. The format is functional, cell-based. In short, it runs like this: as §2

Series [5] addresses T3, Peroxisome proliferator-activated receptor alpha (Homo sapiens, UniProt Q07869).
T3 sequence (Q07869 whole entry): T2 sequence (whole entry)
The series is described as follows: Agonist activity at human PPARalpha assessed as luciferase activity by transactivation assay. The format is functional.

A short description of series [6]: Cytotoxicity against HEK293 cells assessed as viable cells at 10 uM after 48 hrs by aqueous one solution cell proliferation assay relative to control. The format is cell-based. The note with it: human, read-out: Activity. Put shortly: as §1
Series [7] has as its target T4, Peroxisome proliferator-activated receptor gamma (Homo sapiens) (UniProt P37231).
T4 sequence (whole entry): T1 sequence (P37231 whole entry)
The series is described as follows: Agonist activity at human PPARgamma expressed in HEK293 cells co-transfected with PPRE assessed as beta-galactosidase signal at 25 uM after 48 hrs by reporter gene assay relative to control. The format is functional, cell-based. In short, it runs like this:
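HEK293 cells were transfected with FuGENE 6 using a PPRE-luciferase reporter, pSG5-hPPARγ1 and a β-galactosidase control plasmid. After 24 h they were replated at 5 × 10⁴ cells/well, attached overnight, then treated for 48 h with 0.1% DMSO as vehicle. Luciferase was read, normalized to the β-gal signal and reported as fold activation over vehicle. Mean of two experiments in triplicate.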
For orientation: Reporter assays use an easily measured gene product as a stand-in for the process of interest.

Series [8] deals with T4, Peroxisome proliferator-activated receptor gamma (Homo sapiens). The series is described as follows: Agonist activity at PPARgamma expressed in mouse RAW264.7 cells assessed as beta-galactosidase signal at 10 uM by reporter gene assay relative to control. The format is functional, cell-based.
Series [9] in a line: Cytotoxicity against HEK293 cells assessed as viable cells at 100 uM after 48 hrs by aqueous one solution cell proliferation assay relative to control. Type of series: cell-based. Particulars: human, read-out: Activity. In short, it runs like this:
as §1

Series [10] concerns HEK293. Kind of series: Cytotoxicity against HEK293 cells assessed as decrease in viable cells at 50 uM after 48 hrs by aqueous one solution cell proliferation assay relative to control. The format is cell-based. Particulars: human, hek293, 48 h. In short, it runs like this: as §1
Series [11] in a line: Cytotoxicity against HEK293 cells assessed as viable cells at 0.1 uM after 48 hrs by aqueous one solution cell proliferation assay relative to control. Type of series: cell-based. The note with it: human, read-out: Activity. Put shortly:
as §1

By EC50 is commonly meant the concentration at which the effect is half-maximal. `COc1cc(OC)cc(-c2coc3cc(O)ccc3c2=O)c1`: the viability at 48 h, 50 µM in [1] was over 67%. Also, the concentration for a half-maximal effect (EC50) in series [2] came out at 18.9 µM; in series [5], 24.6 µM. In addition, the fold change (FC) in series [3] turned out to be 25.3; in series [4], 4.8; in [7] it was 116. Further, the viability at 48 h, 10 µM in series [6] was over 80%.
As for `O=c1c(O)c(-c2ccc(O)cc2)oc2cc(O)cc(O)c12`, the fold change (FC) in series [3] is 2.6; in [4], 1.8; in series [8], 7.6; in series [7], 3.5.
Turning to `COc1cccc(-c2coc3cc(O)ccc3c2=O)c1`, the viability at 48 h, 50 µM in series [1] is over 67%. For the same compound, the viability at 48 h, 100 µM in [9] is over 60%. The results for the concentration for a half-maximal effect (EC50) in [2] and in series [5] were 22.3 µM and 23.1 µM, respectively. The fold change (FC) turned out to be 43 in series [3], 16.5 in series [4] and 57.5 in series [7]. Further, the viability at 48 h, 10 µM in [6] was over 90%.
As to `O=c1cc(-c2ccccc2)oc2cc(O)cc(O)c12`, the fold change (FC) in series [3] is 5.3; in [4], 3.4; in series [8], 5.6; in [7], 4.
For `CC(C)OC(=O)C(C)(C)Oc1ccc(C(=O)c2ccc(Cl)cc2)cc1` [FENOFIBRATE], in series [10], the Activity was 38%. The viability at 48 h, 0.1 µM in series [11] is over 90%.
As to `O=c1c(-c2ccc3c(c2)OCO3)coc2cc(O)ccc12` [PSEUDOBAPTOGENIN], the viability at 48 h, 50 µM in [1] is over 67%. For the same compound, in [9], the viability at 48 h, 100 µM was over 60%. Besides, the 50% effective concentration (EC50) in series [2] came to 26.9 µM; in series [5], 8.9 µM. Moreover, the fold change (FC) was 11.7 in [3], 5.6 in series [4] and 38.5 in series [7]. Moreover, in series [6], the viability at 48 h, 10 µM was over 90%.
For `O=c1cc(-c2ccc(O)cc2)oc2cc(O)cc(O)c12`, the fold change (FC) in series [3] was determined as 2.3; in series [4], 2; in series [8], 8.13; in series [7], 5.4.
